Experimental findings from ChEMBL document CHEMBL5335790, “Design, synthesis and biological evaluation of novel 2,4-thiazolidinedione derivatives able to target the human BAG3 protein” (Eur J Med Chem, 2023) are described below.

The source made the active and inactive calls. The calls are words filed in the database; no cut-off is given here.

The subject of one series is HD-MB03. The series is described as follows: Antiproliferative activity against human HD-MB03 cells assessed as cell growth inhibition incubated for 72 hrs by resazurin dye based analysis. In kind it is functional. Put shortly: (§1)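 Cells seeded at 2000/well, treated 24 h later with compounds in a 6-point 2-fold dose series, duplicate wells, two independent experiments. After 72 h, resazurin was added at 44 µM final for 3 h at 37 °C and fluorescence was read at 590 nm. Viability was normalized to 1 µM bortezomib (positive) and 0.5% DMSO (negative) controls. GI50 is the mean ± SEM of dose-response curves.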

For a further series, the system named is RS4-11. The series is described as follows: Antiproliferative activity against human RS4-11 cells assessed as cell growth inhibition incubated for 72 hrs by resazurin dye based analysis. In kind it is functional. The essentials:
as §1

A further series deals with A549. Briefly: Antiproliferative activity against human A549 cells assessed as cell growth inhibition incubated for 72 hrs by resazurin dye based analysis. It counts as functional. Put shortly: as §1
The target in series [1] is T1, BAG family molecular chaperone regulator 3 (Homo sapiens, UniProt O95817). Briefly: Binding affinity to CM4 sensorchip immobilized glycosylated C-terminal His tagged human BAG3 transfected in HEK293T cells assessed as dissociation constant by SPR analysis. Put shortly: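 SPR single-cycle kinetics on CM4-immobilized HEK-293T-expressed BAG3-His. Increasing compound concentrations in PBS with 5% DMSO and 0.05% P20 were injected at 30 µL/min without regeneration between injections, with blank subtraction. Kd from steady-state analysis, reported as mean ± SEM and compared by Student t-test.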
T1 sequence (O95817 whole entry): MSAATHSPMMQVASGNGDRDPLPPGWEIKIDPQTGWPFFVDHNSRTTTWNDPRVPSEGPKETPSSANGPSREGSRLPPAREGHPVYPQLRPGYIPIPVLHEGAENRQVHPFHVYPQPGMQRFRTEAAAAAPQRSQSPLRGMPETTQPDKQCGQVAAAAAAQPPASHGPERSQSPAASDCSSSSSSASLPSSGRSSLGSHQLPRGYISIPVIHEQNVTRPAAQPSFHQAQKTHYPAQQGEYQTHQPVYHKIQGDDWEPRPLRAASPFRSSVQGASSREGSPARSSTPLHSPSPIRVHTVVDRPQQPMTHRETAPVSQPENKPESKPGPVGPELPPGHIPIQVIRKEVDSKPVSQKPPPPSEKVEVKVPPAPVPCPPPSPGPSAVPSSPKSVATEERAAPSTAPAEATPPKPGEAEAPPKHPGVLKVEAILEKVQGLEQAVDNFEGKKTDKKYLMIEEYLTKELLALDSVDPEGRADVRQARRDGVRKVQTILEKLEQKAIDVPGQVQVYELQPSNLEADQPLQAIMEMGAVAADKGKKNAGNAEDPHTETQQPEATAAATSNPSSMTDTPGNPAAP

The target in series [2] is T1, BAG family molecular chaperone regulator 3. The series is described as follows: Binding affinity to CM4 sensorchip immobilized C-terminal His tagged human BAG3 transfected in HEK293T cells assessed as binding capacity at 50 uM by SPR analysis. Put shortly: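 SPR screen on BAG3-His amine-coupled to a CM4 chip at 60 µg/mL in pH 2.8 acetate. Compound at 50 µM in PBS with 5% DMSO and 0.05% P20 was injected for 90 s at 30 µL/min, then washed. Chip regenerated with 10 mM glycine pH 3. Bound RU read at equilibrium against a void flow cell; 3–10 repeats, mean ± SEM.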
Background: SPR reads the build-up and loss of mass on a sensor chip optically.

For series [3] the target is unchanged. The series is described as follows: Binding affinity to C-terminal His tagged human BAG3 transfected in HEK293T cells assessed as intermolecular nuclear overhauser effect mediated protein magnetization at 125 uM by waterLOGSY experiment. In kind it is cell-based. The essentials: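 Ligand-observed NMR in 50 mM sodium phosphate pH 7.8, 150 mM NaCl, 0.04% NaN3, 1.3% DMSO-d6, 5% D2O. Compound at 125 µM with 5 µM BAG3-His (HEK-293T expressed, purified by IMAC and SEC), each also run without protein. WaterLOGSY used 240 scans, 1.5 s mixing and water inversion at 4.7 ppm. STD used 256 scans with protein saturation at 0.4 ppm.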

Series [4] in a line: Cytotoxicity against PHA stimulated human PBMC cells assessed as cell growth inhibition incubated for 72 hrs by MTT assay. It counts as toxicity, cell-based. (In general: Tetrazolium dyes change colour on reduction, which living cells bring about.)
Series [5] can be described thus: Cytotoxicity against resting human PBMC cells assessed as cell growth inhibition incubated for 72 hrs by MTT assay. It counts as toxicity, cell-based.

The term GI50 denotes the concentration at which growth is held to half of that of the control. Usually Kd stands for a measure of binding affinity in units of concentration. Consider `O=C(CN1C(=O)S/C(=C\c2ccc(O)c(O)c2)C1=O)N1CCOCC1`, for which the GI50 in the series with HD-MB03 came to 33.1 µM; with RS4-11, 24.8 µM; in the series with A549, 49.4 µM. Also, the Kd in series [1] stood at 152 µM. In series [2], the Activity is more than 5 RU.
The like results for `CCOC(=O)C(c1ccccc1)N1C(=O)S/C(=C\c2ccc(O)c(O)c2)C1=O` (racemic) were, in that order, 17.6 µM, 9.53 µM, 33.3 µM, 366 µM and more than 5 RU.
In the case of `CC(C(=O)N1CCCCC1)N1C(=O)S/C(=C\c2ccc(O)c(O)c2)C1=O` (racemic), the 50% growth inhibitory concentration (GI50) in the series with HD-MB03 was 13.9 µM; in the series on RS4-11, 8.6 µM; with A549, 29.4 µM. Also, the Kd in series [1] turned out to be 150 µM. The Activity in series [2] is more than 5 RU.
Turning to `CCOC(=O)CN1C(=O)S/C(=C\c2ccc(O)c(O)c2)C1=O`, in series [3], the result was Active. The GI50 at 72 h in series [4] and in series [5] was more than 100 µM each time. The GI50 stood at 14.8 µM in the series with HD-MB03, 6.4 µM in the series with RS4-11 and 42.5 µM in the series with A549. The Kd in series [1] was 233 µM.
On to `CCOC(=O)C(C)N1C(=O)S/C(=C\c2ccc(O)c(O)c2)C1=O` (racemic), for which the concentration for 50% growth inhibition (GI50) in the series on HD-MB03 was determined as 25.3 µM; with RS4-11 it was 5.1 µM; in the series on A549, 32.5 µM. For the same molecule, in series [1], the Kd came to 286 µM. The Activity in series [2] is more than 5 RU.
The like results for `CCOC(=O)C(C)N1C(=O)S/C(=C\c2ccc3[nH]cnc3c2)C1=O` (racemic) were, in that order, 42.5 µM, more than 100 µM, more than 100 µM, 198 µM and more than 5 RU.
